This is a sample that favours compounds with a hit; in the whole collection about 2.4% have one here.
ERAP1 inh: human ERAP1 aminopeptidase inhibitors, primary screen, biochemical, single point, plate reader; Endoplasmic reticulum aminopeptidase 1 (Homo sapiens), Q9NZ08; recombinant ERAP1, Leu-AMC fluorescence, 60 min; inhibition, % at 10.7 µM; 340,000 tested, 0.15% active; AID 652197, 2013;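 active means mean replicate inhibition of at least 30%, or all replicates individually reaching that 30% level; inactive means mean below 30% and not every replicate reaching it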
S100A4 MyoIIA: inhibitors of S100A4-myosin IIA peptide binding, primary screen, biochemical, fluorescence polarization, TAMRA-MyoIIA peptide; 360,000 tested, 0.14% active; AID 652163, 2013; inhibition, % at 10.7 µM; Protein S100-A4 (Homo sapiens), P26447;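 active means mean inhibition of at least 70% across replicates, with every replicate also reaching that level; inconclusive means mean inhibition reaches 70% but some replicates fall short; inactive means mean inhibition below 70%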
Target sequence (P26447 whole entry, looked up): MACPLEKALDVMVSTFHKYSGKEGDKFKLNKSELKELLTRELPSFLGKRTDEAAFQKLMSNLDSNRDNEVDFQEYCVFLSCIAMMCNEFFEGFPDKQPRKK
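System – human S100A4 monomer protein, biochemical binding assay · Buffer or medium – Calcium-containing HEPES buffer, pH 7.2 · Timing – 5 min between mix addition and reading · Also added – TAMRA-labelled myosin IIA heavy-chain peptide probe, 5 nM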
ARNT TACC3 PPI: disruptors of ARNT/TACC3 protein interaction, primary screen, biochemical, AlphaScreen, single concentration | 390,000 tested, 0.66% active | AlphaScreen His-ARNT PAS-B/GST-TACC3 binding, luminescence; TACC3 fragment carries E629A point mutation | inhibition, % at 9.99 µM | Transforming acidic coiled-coil-containing protein 3 (Homo sapiens), Q9Y6A5;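 active means mean inhibition of replicates at least 50% and at least half of replicates each reaching 50%; inconclusive means half or more replicates reach 50% but mean below 50%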
PGC1a acetyl inh: inhibitors of PGC1a acetylation signal, primary screen, cell-based, U2OS, AlphaScreen, inhibitor mode. 350,000 tested, 0.17% active. AlphaScreen anti-acetyl-lysine; with virally co-expressed GCN5 acetyltransferase. inhibition, % at 15.6 µM. AID 651687, 2012;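 active means every replicate shows inhibition of at least 40%; inconclusive means mean inhibition at least 40% but some replicate below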
CASP6 VEID inh: human caspase-6 inhibitors, primary screen, biochemical, VEID-R110 fluorescence, single point, set 2 | 350,000 tested, 0.53% active | inhibition, % at 12.5 µM | P55212 | AID 686996, 2013 | purified caspase-6, Z-VEID-R110 cleavage fluorescence;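 active means mean inhibition across replicates at least about 35%, with every replicate also reaching that limit, limit read from the data; inconclusive means only one of the two criteria met; inactive means neither criterion met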
Target sequence (P55212 24-179 limits assumed): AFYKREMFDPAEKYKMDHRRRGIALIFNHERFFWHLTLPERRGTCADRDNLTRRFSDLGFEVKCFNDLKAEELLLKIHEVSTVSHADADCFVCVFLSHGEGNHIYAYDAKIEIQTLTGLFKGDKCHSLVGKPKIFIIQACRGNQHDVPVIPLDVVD
Target sequence (P55212 194-293 limits assumed): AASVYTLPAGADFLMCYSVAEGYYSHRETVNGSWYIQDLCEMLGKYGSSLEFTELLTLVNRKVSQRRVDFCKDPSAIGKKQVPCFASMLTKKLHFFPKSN
rRNA inh HTS: reduced GFP signal of wild-type E. coli, primary screen, bacterial rRNA inhibitor project, GFP/RFP fluorescence, OD600, single point | E. coli WT GFP vs humanized-ribosome RFP mutants, 24 h; hits give low values; DMSO median 0, no signal -100 | GFP signal change (wild-type ribosome), % (test concentration not listed) | 350,000 tested, 1.6% active | AID 720706, 2013;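 active means significant combined selectivity score with lowered wild-type GFP, culture density cut under 30%, mutant RFP and density less affected; inactive means any of these conditions unmet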
AID977621: growth inhibition of wild-type GFP E. coli, dose response, H69 mutant RFP, cherry-pick. shares compounds with rRNA inh HTS. E. coli wild-type GFP strain growth, fluorescence, 24 h. activity change, negative = inhibition at 50 µM. 1,900 tested, under 10 active;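 active means Wild-type ribosome reporter drop at least double the humanized mutant ribosome reporter drop, growth loss under a set limit; inconclusive means no clear call, values can overlap the other calls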;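 further: wild-type GFP and H69 mutant RFP strains grown together 50/50 in each well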
AID977628: E. coli growth inhibition, wild-type GFP versus h24 humanized RFP strain, dose response, h24 mutant RFP vs wild-type GFP, cherry-pick | shares compounds with rRNA inh HTS | E. coli WT GFP strain growth, fluorescence, 24 h | activity change, negative = inhibition at 50 µM | 1,900 tested, under 10 active;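 active means compound lowering the normal-ribosome reporter at least twice as much as the humanized-ribosome reporter, growth loss under a set limit; inconclusive means no clear call, values can overlap the other calls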;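 further: wild-type GFP and h24 humanized RFP strains co-cultured 1 to 1 per well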
A number is an active result; i = inactive; ? = inconclusive; nt = no result shown; ! = not confirmed by another sample.

SMILES	ERAP1 inh	S100A4 MyoIIA	ARNT TACC3 PPI	PGC1a acetyl inh	CASP6 VEID inh	rRNA inh HTS	AID977621	AID977628
S=C1SCN(Cc2cccnc2)CN1Cc1cccnc1	i	i	i	i	i	-29.0	i	i
COc1ccccc1S(=O)(=O)N[C@@H]1CC[C@H](CCNC(=O)C2CCOCC2)O[C@@H]1CO	i	i	nt	i	i	i	nt	nt
CC=Cc1ccc2n(c1=O)C[C@H]1[C@H](CO)[C@@H](C(=O)N(C)C)[C@@H]2N1CC1CCCCC1 (mixture of isomers)	i	i	i	nt	i	i	nt	nt
CCN(CC(=O)Nc1cccc(S(=O)(=O)N2CCCC2)c1)CC(=O)Nc1ccccc1OC	i	i	i	nt	i	-18.1	i	i
Cc1nnc2sc(SCC(=O)Nc3ccc(Br)cc3)nn2c1=O	i	i	74	i	i	-24	i	nt
COc1cccc(CNC(=O)CSc2ccc(-c3ccco3)nn2)c1	i	i	i	i	i	i	nt	nt
C[C@H]1CN([C@@H](C)CO)C(=O)c2cccc(NC(=O)NC3CCCCC3)c2O[C@H]1CN(C)S(=O)(=O)c1ccc(F)cc1	nt	nt	nt	i	nt	i	nt	nt
C[C@@H]1CN([C@H](C)CO)C(=O)c2cccc(NC(=O)Nc3ccc4c(c3)OCO4)c2O[C@@H]1CN(C)C(=O)Nc1ccc2c(c1)OCO2	i	i	i	i	i	-19	i	?
C[C@H](CO)N1C[C@H](C)[C@@H](CN(C)Cc2ccc(C(=O)O)cc2)Oc2ccc(NS(=O)(=O)c3ccc(F)cc3)cc2CC1=O	i	i	nt	i	i	i	nt	nt
Cc1cc(C)cc(NC(=O)C2CCN(S(=O)(=O)c3ccc4c(c3)NC(=O)C(C)S4)CC2)c1 (stereo not drawn)	i	i	i	nt	i	i	nt	nt
C[C@H](CO)N1C[C@H](C)[C@H](CN(C)CC2CCCCC2)Oc2ccc(NC(=O)Nc3cccc4ccccc34)cc2CC1=O	i	i	i	i	i	i	nt	nt
Cc1ccc(NC(=O)C2CCCN(c3ncnc4c3nc3n4CCCCC3)C2)cc1Cl (stereo not drawn)	i	i	i	i	i	-18	i	?
Cc1cc(F)ccc1-c1cc(C(=O)NCC2CCCCC2)[nH]n1	i	i	nt	i	i	-36.0	nt	?
O=C(Nc1cccc(Cl)c1)N1C[C@@H]2[C@H](c3ccccc31)[C@H](CO)N2Cc1cccnc1	i	i	i	i	i	i	nt	nt
C[C@H](CO)N1C[C@H](C)[C@H](CN(C)C(=O)Nc2ccc(C(F)(F)F)cc2)Oc2c(NS(=O)(=O)c3ccc(Cl)cc3)cccc2C1=O	i	i	i	i	i	i	nt	nt
CCC(=O)Nc1ccc(-c2ccc(NC(=O)CC)c(OC)c2)cc1OC	i	i	i	i	i	i	nt	nt
O=C(CC1C=Cc2ccccc2N1C(=O)c1ccccc1)c1ccccc1 (stereo not drawn)	i	i	i	nt	i	i	nt	nt
CN(C)C(=O)[C@H]1[C@H](CO)[C@H]2Cn3c(ccc(C4=CCCCC4)c3=O)[C@@H]1N2Cc1ccccc1	i	i	i	nt	i	i	nt	nt
COc1cc2c(c(OC)c1OC)C(c1ccc3c(c1)OCO3)CC(=O)O2 (stereo not drawn)	nt	i	i	i	i	-19.9	i	i
CCCC#Cc1ccc([C@@H]2[C@H]3CN(S(=O)(=O)c4ccccc4C)CCCCN3[C@H]2CO)cc1	i	i	i	i	i	i	nt	nt
Oc1ccc2ccccc2c1/C=N/Nc1ccccc1	nt	nt	i	nt	nt	nt	nt	nt
COc1ccccc1C(=O)Nc1cccc2cccnc12	i	i	i	nt	i	-30	i	nt
COc1ccccc1C1OCC(C)([N+](=O)[O-])CO1 (stereo not drawn)	i	i	i	i	i	i	nt	nt
COc1ccc(C2CC(=O)Oc3cc(C)cc(C)c32)cc1 (stereo not drawn)	nt	i	i	i	i	-23.9	i	i
O=S(=O)(NC1CC1)c1ccc(S(=O)(=O)N2CCc3ccccc32)cc1	i	i	i	i	i	-19.9	i	nt
SMILES	ERAP1 inh	S100A4 MyoIIA	ARNT TACC3 PPI	PGC1a acetyl inh	CASP6 VEID inh	rRNA inh HTS	AID977621	AID977628
CCCC#Cc1ccc2c(c1)O[C@H](CN(C)C(=O)CN(C)C)[C@H](C)CN([C@H](C)CO)S2(=O)=O	i	i	i	i	i	i	nt	nt
C[C@@H]1CN([C@@H](C)CO)C(=O)c2cccc(NC(=O)c3nc4ccccc4s3)c2O[C@@H]1CN(C)CC1CC1	i	i	i	i	i	-28!	i	i
O=C(c1cccnc1)N1CCCCN2[C@@H](CO)[C@@H](c3ccc(C#Cc4ccccc4)cc3)[C@@H]2C1	i	i	i	i	i	nt	nt	nt
Cc1ccccc1Nc1c(-c2cccnc2)nc2ccc(Br)cn12	i	i	i	nt	i	-25	i	i
O=C(C[C@@H]1C[C@@H]2c3cc(NC(=O)NC4CCCC4)ccc3O[C@@H]2[C@H](CO)O1)NCc1ccc(Cl)cc1	nt	nt	nt	nt	nt	i	nt	nt
COC(=O)c1cc(C(=O)Cc2ccccc2)c[nH]1	i	i	nt	nt	i	-21.9	i	nt
COC(=O)c1ccc2nc(-c3cccc(Br)c3)c(Cc3ccsc3)n2c1	nt	i	nt	i	i	-34.2	?	nt
COc1cc(C2Nc3ccccc3C(=O)N2c2ccccc2)c(Br)cc1OCC(=O)O (stereo not drawn)	nt	nt	i	nt	nt	nt	nt	nt
CC(C)CC#Cc1cnc2c(c1)C(=O)N([C@H](C)CO)C[C@@H](C)[C@@H](CN(C)C(=O)c1cccnc1)O2	i	i	i	i	i	i	nt	nt
Cc1cccc(N2Cc3ccc(Br)cc3C2)c1	nt	i	i	nt	i	-21	i	i
O=S(=O)(c1ccc(Cl)cc1)N1CCN=C1SCc1cccc(Cl)c1	i	i	i	nt	i	-22.6	i	nt
COC(=O)Cc1cc(=O)[nH]c(Nc2nc3ccccc3o2)n1	nt	nt	i	i	nt	nt	nt	nt
O=C(Nc1cccc(Cl)c1)N1C[C@H]2[C@@H](c3ccccc31)[C@H](CO)N2Cc1ccncc1	i	i	i	i	i	-29	nt	?
COc1ccc(NC(=O)c2cccnc2SC)cc1S(=O)(=O)N1CCCCC1	i	i	i	nt	i	-25.4	?	nt
O=C(Nc1ccc(Cl)c(Cl)c1)c1ccc(Cl)c(Cl)c1	i	i	i	nt	i	-17.1	i	i
Cc1noc(C)c1NC(=O)Nc1ccc2c(c1)C(=O)N([C@H](C)CO)C[C@H](C)[C@@H](CN(C)C(=O)Nc1cccc3ccccc13)O2	i	i	i	i	i	i	nt	nt
Cc1ccc(-c2cnc3c(c2)C(=O)N([C@@H](C)CO)C[C@@H](C)[C@@H](CN(C)C)O3)cc1	i	i	i	i	i	i	nt	nt
C/C=C/c1cnc2c(c1)C(=O)N([C@@H](C)CO)C[C@@H](C)[C@@H](CN(C)C(=O)C1CCC1)O2	nt	nt	nt	i	nt	i	nt	nt
O=C(Nc1cccc(F)c1)N1[C@@H]2CNC[C@H]1C2c1ccc(-c2ccncc2)cc1 (stereo partly drawn)	i	i	nt	i	i	-25	i	i
CCn1c(=O)cc(OCC(=O)NCCCN2CCC(C)CC2)c2ccccc21	nt	nt	i	nt	nt	nt	nt	nt
NC(=O)C1(C(=O)O)OC1(c1ccc(Cl)cc1)c1ccccc1Cl (stereo not drawn)	i	i	i	i	i	i	nt	nt
